Compounds with a hit are over-represented: about 4.3% of the library has one in this group of screens.
OX1R antag-1: OX1R (HCRTR1) antagonists, primary screen, fluorescence, CHO/OX1R cells, Fluo-8 calcium, orexin A. Orexin/Hypocretin receptor type 1 (Homo sapiens), O43613. Fluo-8 calcium fluorescence. inhibition, % at 5 µM. 330,000 compounds, 0.43% hits. AID 434989, 2010;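 active means inhibition above its plate's threshold, mean inhibition of all tested compounds on the plate plus 3 SD, cut at about 37% in these data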;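 further: 0% = orexin A challenge wells and 100% = SB-334867-A antagonist wells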
Target sequence (O43613 whole entry, looked up): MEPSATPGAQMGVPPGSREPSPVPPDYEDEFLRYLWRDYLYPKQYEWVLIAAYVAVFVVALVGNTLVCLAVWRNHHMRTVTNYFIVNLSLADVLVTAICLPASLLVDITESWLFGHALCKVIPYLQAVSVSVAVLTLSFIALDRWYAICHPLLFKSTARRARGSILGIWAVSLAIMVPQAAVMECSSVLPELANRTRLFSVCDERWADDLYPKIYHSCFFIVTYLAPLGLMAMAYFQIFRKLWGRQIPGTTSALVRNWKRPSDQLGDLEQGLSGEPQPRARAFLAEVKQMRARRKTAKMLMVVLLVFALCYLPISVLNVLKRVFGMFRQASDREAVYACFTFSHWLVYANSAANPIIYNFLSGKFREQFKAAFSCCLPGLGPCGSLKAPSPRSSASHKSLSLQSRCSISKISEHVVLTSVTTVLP
GalR3 antagonist: GalR3 antagonists in HEK293 cells, primary screen, cell-based, fluorescence readout; inhibition, % at 3 µM; 360,000 compounds, 0.44% hits; HEK293 GalR3-CNG cAMP membrane potential fluorescence; galR3 body fused to GalR1 C-terminus;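 active means inhibition above the screen-wide average plus 3 SD, cut at about 13% in these data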;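 further: forskolin and galanin both at EC90 stimulate the cells; cAMP rise reported by CNG channel membrane potential dye signal; 0% = forskolin plus galanin with DMSO and 100% = forskolin alone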
TAAR1 antagonist: human TAAR1 antagonists, primary screen, Fluo-8 calcium fluorescence, CHO RD-HGA16 cells; Trace amine-associated receptor 1 (Homo sapiens), Q96RJ0; antagonist; inhibition, % at 3 µM; 360,000 compounds, 1.5% hits; AID 624466, 2012;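 active means inhibition above a per-plate cutoff, the mean inhibition of test compounds on that plate plus 3 SD, cut at about 49% in these data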;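 further: 0% = DMSO plus EC80 beta-PEA response and 100% = DMSO alone without agonist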
Target sequence (Q96RJ0 whole entry, looked up): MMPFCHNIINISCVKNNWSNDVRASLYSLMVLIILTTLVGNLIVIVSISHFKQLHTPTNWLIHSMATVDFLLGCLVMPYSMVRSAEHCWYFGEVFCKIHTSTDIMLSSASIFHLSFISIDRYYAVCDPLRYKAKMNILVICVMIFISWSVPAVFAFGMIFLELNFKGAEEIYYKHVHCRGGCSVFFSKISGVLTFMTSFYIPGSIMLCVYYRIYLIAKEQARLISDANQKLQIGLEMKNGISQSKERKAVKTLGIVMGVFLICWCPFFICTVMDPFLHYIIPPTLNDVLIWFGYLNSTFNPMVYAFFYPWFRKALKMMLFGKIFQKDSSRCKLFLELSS
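System: CHO RD-HGA16 cells bearing hTAAR1. Reagent: EC80 β-phenethylamine stimulus. Schedule: seeding 17-24 h prior, 75-min 37 °C, 30-min RT dye loading. Signal: Fluo-8 intracellular calcium dye fluorescence, real-time kinetic reads. Read-out: % inhibition from peak post-agonist over basal fluorescence ratio. Benchmarks: vehicle wells and EC80 agonist wells. Replicates: n of 1.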
OX1R antag-2: antagonists of human orexin 1 receptor (OX1R); Orexin/Hypocretin receptor type 1 (Homo sapiens), O43613; OX1R-expressing cells, FRET antagonist read-out; inhibition, % at 6.6 µM; 330,000 compounds, 1.8% hits; in the data active means inhibition mostly above about 38%, no sharp cut-off; inactive means mostly below about 40%;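 further: 0% = agonist challenge alone and 100% = reference antagonist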
TAAR1 ag: human TAAR1 agonists, primary screen, Fluo-8 calcium fluorescence, CHO RD-HGA16 cells; activation, % at 3 µM; vehicle wells 0%, saturating PEA agonist 100%; 360,000 compounds, 0.99% hits;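 active means activation above the mean activation of all test compounds in the run plus 3 SD, cut at about 38% in these data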
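Test system: RD-HGA16 (CHO) cells co-expressing Gα16 and hTAAR1 / Benchmarks: DMSO vehicle as 0%, PEA at EC100 as 100% / Repeats: no replicates (n 1) / Measure: % activation from peak over basal fluorescence ratio, DMSO-to-PEA scaled / Timing: 17-24 h plating, Fluo-8 75 min 37 °C, 30 min RT / Technique: kinetic Fluo-8 calcium fluorescence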
CHO parental Ca: ATP-evoked calcium signal inhibitors, parental CHO, primary screen, counter-screen for OX1R antagonist project, cell-based, fluorescence, Fluo-8 calcium dye. parental CHO-K1, ATP-induced calcium, Fluo-8 fluorescence. inhibition, % at 5.6 µM. 330,000 compounds, 0.63% hits. AID 463079, 2010;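 active means inhibition above that plate's mean sample inhibition plus 3 SD, cut at about 26% in these data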;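 further: 0% = ATP-challenged DMSO wells and 100% = DMSO wells without ATP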
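material = parental CHO cells | also added = ATP as calcium-mobilizing challenge | dosing = single point at 5.6 µM | detection = intracellular calcium via Fluo-8 no-wash fluorescent dye | read-out = % inhibition | benchmarks = low control ATP plus DMSO, high control DMSO only | repeats = one well per compound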
OX1R HTRF conf: OX1R (HCRTR1) antagonists, confirmation, cell-based, HTRF; shares compounds with OX1R antag-2; OX1R-expressing cells, HTRF antagonist assay; inhibition, % at 6.6 µM; 1,800 compounds, 49% hits; AID 492964, 2010; in the data active means inhibition above about 55%;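 further: CHO cells expressing OX1R stimulated with orexin A at about EC80; 0% = agonist challenge alone and 100% = reference antagonist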
CHO-K1 HTRF cnt: signal inhibition in parental CHO-K1 cells, counter-screen for OX1R antagonist project, cell-based, HTRF; inhibition, % at 6.6 µM; HTRF counterscreen; 1,800 compounds, 48% hits; shares compounds with OX1R antag-2; in the data active means inhibition above about 17%;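 further: 0% = agonist challenge with vehicle and 100% = vehicle alone without agonist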
Starred values were filed as active, the others as inactive; · = not tested or not shown; + = active, no number.

SMILES	OX1R antag-1	GalR3 antagonist	TAAR1 antagonist	OX1R antag-2	TAAR1 ag	CHO parental Ca	OX1R HTRF conf	CHO-K1 HTRF cnt
Cc1cc(CNC(=O)COc2ccccc2)c2ccccc2n1	·	-4.4	-11.9	·	2.5	·	·	·
NC(=O)COC(=O)c1cccnc1Nc1ccccc1F	-4.3	5.0	-5.7	21.4	2.9	-3.1	·	·
O=C(COc1ccc(C(=S)N2CCCC2)cc1)Nc1ccccc1C(F)(F)F	18.7	-2.2	-27.9	82.9*	-0.1	-13.5	72.1*	15.8
COc1ccc(-c2cc(NC(C)=O)c3ncc(-c4cccc(C(F)(F)F)c4)n3c2)c(OC)c1	·	-6.4	35.2	·	-0.9	·	·	·
O=C1c2cccc3cccc(c23)C(=O)N1/N=C/c1ccc(O)cc1O	-7.5	1.2	-2.6	99.2*	-0.4	-1.1	40.9	64.0*
O=C(NCc1ccccc1)C1CCCN(S(=O)(=O)c2cccc3nonc23)C1 (stereo not drawn)	-29.7	0.5	1.4	54.6	1.5	-9.6	·	·
C=CC[C@@H](Cc1ccc(F)cc1)C(=O)OC[C@@H]1CCCN1C(=O)[C@@H](CC=C)CC(=O)N[C@@H](CO)Cc1ccccc1	-7.4	-5.1	10.4	11.7	7.9	-20.5	·	·
CCOC(=O)C1(CC)NC(c2cccc(F)c2)C2C(=O)N(CC)C(=O)C21 (stereo not drawn)	-6.4	-1.4	-1.3	89.3*	10.7	-3.1	10.6	-1.9
O=[N+]([O-])c1ccc(N2CCN(Cc3ccccc3)CC2)s1	-22.2	-7.8	19.1	25.8	0.2	3.4	·	·
Cc1ccc2nc(-c3ccc(NC(=O)CSc4nccc(=O)[nH]4)cc3)sc2c1	13.0	-3.5	0.6	12.9	2.2	-1.8	·	·
O=C(NC1CC1)c1ccc(-c2nc3ccccc3s2)s1	20.7	1.9	11.1	113.1*	3.0	-14.7	83.7*	12.2
CC(=O)N(/N=C1\Sc2ccccc2C1=O)c1ccccc1C	-13.4	-0.6	6.1	104.6*	20.2	-38.5	37.5	12.2
COc1ccc(NC(=O)C(c2ccc(Cl)cc2)C(C)C)cn1 (stereo not drawn)	-17.1	·	·	11.6	·	-14.2	·	·
O=C(CCCN1C(=O)c2cccc3cccc(c23)C1=O)NC1CCS(=O)(=O)C1 (stereo not drawn)	-21.2	-4.1	5.4	84.8*	7.4	-4.8	41.9	49.7*
O=C(NCCO)c1cccc2c1C(=O)c1ccccc1-2	-17.3	-11.7	-5.3	120.5*	0.9	-12.2	57.6*	52.6*
CCN(CC)C1=NS(=O)(=O)c2cc([N+](=O)[O-])ccc21	-11.8	-7.6	8.7	+	5.8	0.6	47.6	97.3*
O=C(Nc1cccnc1)c1cnc2ccccc2n1	-6.8	0.3	-2.2	108.9*	14.5	-1.1	43.3	45.5*
CCN(CC)C(=O)CSc1nnc2nnc3cc(C)ccc3n12	-19.1	0.7	-15.9	90.7*	2.4	-20.9	60.1*	102.9*
O=[N+]([O-])c1cnccc1Nc1ccc(F)cc1	-16.0	-1.2	-10.2	127.2*	0.0	5.8	36.5	33.4*
CCN1C(=O)/C(=C\N2CCCCCC2)SC1=S	-22.7	1.9	-23.6	16.6	13.7	-22.1	·	·
O=C(CNC(=O)c1cccs1)NCC(=O)OCC(=O)c1ccc([N+](=O)[O-])cc1	-2.6	-6.0	-7.7	103.1*	7.5	-4.8	35.7	43.5*
C[C@@H](C(=O)Nc1ccc2ccccc2c1)[C@H]1C[C@]1(C)[C@H](NC(=O)c1cccnc1)c1ccccc1	25.9	-8.1	45.5	79.5*	23.1	-31.5	72.4*	-3.8
Cc1cccc(NC(=O)C2CCCN(S(=O)(=O)c3cccc4nsnc34)C2)c1 (stereo not drawn)	13.2	-1.8	10.5	91.0*	4.2	-13.2	57.0*	9.2
COC(=O)C1=C(C)N(Cc2ccc(Cl)cc2)C(=S)NC1c1ccccc1 (stereo not drawn)	·	-8.0	30.2	·	-1.4	·	·	·
CCOn1c(=O)c(-c2ccccc2)[n+]([O-])c2ccccc21	-27.3	-9.9	-7.9	25.3	1.6	0.5	·	·
SMILES	OX1R antag-1	GalR3 antagonist	TAAR1 antagonist	OX1R antag-2	TAAR1 ag	CHO parental Ca	OX1R HTRF conf	CHO-K1 HTRF cnt
O=C(CCNS(=O)(=O)c1cccc2nsnc12)N1CCc2ccccc21	-20.4	0.3	-7.5	94.7*	9.5	-20.8	26.0	21.6*
COc1ccc(/C=C/C(=O)NNC(=O)c2ccncc2)c(OC)c1	-9.0	-1.4	-22.7	2.0	2.0	-12.2	·	·
Cc1ccc(C(=O)N2CCC(N3CCC(C(=O)N4CCOCC4)CC3)CC2)cc1C	-3.8	-2.4	-7.3	33.3	2.0	-2.5	·	·
Cc1csc(N2CCN(c3cc4c(cc3Cl)nc(-c3ccncc3)n4CCCN3CCCC3)CC2)n1	-49.3	0.2	2.7	23.5	9.3	-28.7	·	·
CCCNC(=O)C1(C)CCN(C(=O)c2ccc(OC(F)F)cc2)C1 (stereo not drawn)	·	-4.2	-14.3	·	-0.2	·	·	·
S=c1[nH]nc2nnc3ccccc3n12	-10.8	-0.3	-6.8	85.3*	-0.1	1.6	88.0*	79.0*
CCC1(C)N=c2c(c(=O)n(C)c(=O)n2C)=NO1 (stereo not drawn)	3.5	-4.1	5.1	123.4*	8.9	-4.8	20.7	25.6*
CCOC(=O)c1ccc(-c2c(C(=O)OCC)oc3cc(O)c(CC)cc3c2=O)o1	11.0	4.9	46.2	82.5*	11.1	-8.5	27.1	8.8
N#Cc1c(-c2ccc(F)cc2)cc(-c2cccnc2)nc1N	0.7	-4.2	-1.6	0.8	0.4	12.0	·	·
CCc1nc2c(OCC3COc4ccccc4O3)cccn2c1N(C)C(=O)c1ccc(OC)cc1 (stereo not drawn)	·	-7.3	-2.5	·	-2.6	·	·	·
[O-][n+]1onc2c1CCc1nnc(-c3ccccc3)cc1-2	-18.2	9.2	0.3	150.9*	4.2	-20.6	38.6	69.6*
CC(=O)N1CCN(c2ccc(N3CCN(Cc4ccccc4)[C@@H](C)C3)c(C)c2)[C@H](C)C1	·	-6.6	-12.3	·	4.6	·	·	·
Cc1c(Cl)c([N+](=O)[O-])nn1CC(=O)N1CCc2ccccc2C1	-21.6	-0.4	-10.6	55.0	23.2	-2.6	·	·
O=C(COC(=O)c1ccc2c(c1)C(=O)N(CCc1ccccc1)C2=O)Nc1ccc(OC(F)F)cc1	-18.2	-2.5	15.4	18.4	13.1	-10.3	·	·
CC1=CC(=NOC(=O)c2cccc([N+](=O)[O-])c2)C=C(C)C1=O	-0.6	-2.4	8.8	118.3*	17.5	0.1	23.4	17.8*

Assay outcomes deposited in PubChem BioAssay by The Scripps Research Institute Molecular Screening Center.
